# Measured values from different studies.
# Each line is one published result; the experiments were not run side by side.
# Target: Ephrin type-B receptor 3 (EPHB3, Homo sapiens, UniProt P54753)
SMILES,test,conditions,quantity,result
Cc1cnc(NC2CCOCC2)nc1-n1cnc(C(=O)NC(CN)c2cc(F)cc(Cl)c2)c1 (centres unmarked),"enzyme activity, inhibitor, radiometric",1 µM,remaining activity,115%
COc1cc(Nc2cnc(C#N)c(O[C@H](C)CN(C)C)n2)ncc1-c1cnn(C)c1,"enzyme activity, inhibitor, radiometric",10 µM,remaining activity,23%
COc1cc2nccc(Oc3ccc(NC(=O)Nc4ccc(F)cc4F)c(F)c3)c2cc1OC,"thermal stability, DSF",10 µM,ΔTm,5 to 10 °C
COc1cc(/C=C/C(=O)CC(=O)/C=C/c2ccc(O)c(OC)c2)ccc1O,"enzyme activity, inhibitor",1 µM,activity vs control,93%
FC(F)c1nc2ccccc2n1-c1nc(N2CCOCC2)nc(N2CCOCC2)n1,"enzyme activity, inhibitor",10 µM,remaining activity,113%
N#CCCc1ccc2c(c1)-c1[nH]c3ccc([N+](=O)[O-])cc3c1CC(=O)N2,cell-free assay,0.5 µM,remaining signal,102%
CC/C(=N\NC(=O)NCc1cccc(O)c1)c1ccc(O)c(C)c1O,"enzyme activity, inhibitor",0.1 µM,inhibition,0.6%
Cn1cncc1C1=CN(c2ncnc3[nH]cnc23)CCS1,"enzyme activity, inhibitor, radiometric",50 nM,inhibition,12.8%
O=c1nc(-c2ccccn2)sc2ccccc12,"cell-free assay, competition with immobilised ligand",1 µM,remaining binding,100%
O=C(Nc1cnn(-c2csc(C(=O)NC3COC3)c2)c1)Nc1c(F)cccc1Cl,"enzyme activity, inhibitor",5 µM,remaining activity,96.5%
CNC(=O)c1cc(Oc2ccc(NC(=O)Nc3ccc(Cl)c(C(F)(F)F)c3)cc2)ccn1,"enzyme activity, inhibitor",0.3 µM,inhibition,3%
COc1cc2ncnc(Nc3ccc(Oc4ccccc4)cc3C)c2cc1OC,"enzyme activity, inhibitor",1 µM,inhibition,1%
Cn1cc(Cl)c2c(Oc3c(F)cc(Nc4cc(Cl)nc(N)n4)cc3F)ccnc21,"cell-free assay, competition with immobilised ligand",0.1 µM,remaining binding,100%
CC(C)(C)C(=O)c1sc(NC2CCCCC2)nc1N,"enzyme activity, inhibitor",10 µM,remaining activity,94%
CN(C(=O)c1ccccc1)c1cc(N(C)c2ccc3c(c2)CCc2ccc(C(=O)NCCN4CCOCC4)cc2C3=O)ccc1F,"cell-free assay, competition with immobilised ligand",1 µM,remaining binding,94%
Clc1ccc(Nc2nnc(Cc3ccncc3)c3ccccc23)cc1,cell-free assay,0.5 µM,remaining signal,65.1%
COc1cc(Cl)c(C(=O)N[C@@H](CN[C@H]2CC[C@@H](N)CC2)Cc2ccc(C#N)cc2)cc1-c1ccc(CN[C@H](C)c2ccc(C)cc2)o1,"enzyme activity, inhibitor",1 µM,remaining activity,97%
CN([C@@H]1CCc2c(CC(=O)O)c3ccccc3n2C1)S(=O)(=O)c1ccc(F)cc1,"cell-free assay, competition with immobilised ligand",1 µM,remaining binding,88%
Nc1nc(NC2CCCCC2)sc1C(=O)c1ccccc1,"enzyme activity, inhibitor",10 µM,remaining activity,88%
CO[C@@H](C)c1c(Nc2ccc([C@H](N(C)C(=O)C3CCS(=O)(=O)CC3)C(F)(F)F)cc2)cnc2cc(Cl)nn12,"cell-free assay, competition with immobilised ligand",1 µM,remaining binding,100%
Nc1ncnc2occ(-c3ccc(NC(=O)Nc4cc(C(F)(F)F)ccc4F)cc3)c12,cell-free assay,20 µM,remaining signal,0%
CCCOc1ccc([C@H]2[C@H](C(=O)O)[C@@H](c3ccc4c(c3)OCO4)CN2CC(=O)Nc2c(CC)cccc2CC)cc1,"cell-free assay, competition with immobilised ligand",1 µM,remaining binding,97%
CCN(CC)CCNC(=O)c1c(C)[nH]c(/C=C2\C(=O)Nc3ccc(F)cc32)c1C,"enzyme activity, inhibitor",10 µM,inhibition,10%
Cn1nc(C(=O)NCc2ccc(C(=O)O)cc2)cc1-c1ccc2[nH]ccc2c1,"cell-free assay, competition with immobilised ligand",0.1 µM,remaining binding,100%
Cc1cc(NC(=O)c2cccc3cc(-c4cccc5[nH]nc(N)c45)ccc23)ccc1F,"enzyme activity, inhibitor",0.1 µM,activity vs control,88%
CN(c1ncccc1CNc1nc(Nc2ccc3c(c2)CC(=O)N3)ncc1C(F)(F)F)S(C)(=O)=O,"enzyme activity, inhibitor",1 µM,inhibition,41%
O=C1NC(=O)c2cc(Nc3ccc(F)cc3)c(Nc3ccc(F)cc3)cc21,cell-free assay,0.5 µM,remaining signal,94.7%
Cn1nc(C(F)(F)F)cc1-c1cnc(N2CCc3cc(S(=O)(=O)Nc4c(F)cc(Cl)cc4F)cc(N4CCCC4=O)c32)nc1,"cell-free assay, competition with immobilised ligand",1 µM,remaining binding,95%
CC(C)(C)c1nc(-c2cccc(NS(=O)(=O)c3c(F)cccc3F)c2F)c(-c2ccnc(N)n2)s1,"enzyme activity, inhibitor, radiometric",1 µM,remaining activity,92%
